Screening results from PubChem.
Redox H2O2 prof – compounds producing H2O2 with reducing agent – biochemical, NIH compound library profiling, artefact control for MLSCN library redox annotation, primary screen; 0.03% of 200,000 active; activation, % at 10 µM; AID 878; DTT-dependent redox cycling H2O2, phenol red/HRP absorbance; 100% = 100 µM peroxide control, 0% = buffer;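 active = activation of at least 50% relative to the plate's high and low controls in the primary single-dose screen; inactive = activation below 50%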;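 note: compound incubated with DTT at 0.8 mM final as the reducing agent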
MPTP block – permeability transition pore inhibition | isolated mouse mitochondria, Ca2+ swelling absorbance, 30 min | inhibition, % at 10 µM | 1.4% of 360,000 active;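 active = inhibition of 50% or more, scaled per plate between neutral and stimulator controls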
Hep lipid drop – hepatic lipid droplet formation modulation | AML12 mouse hepatocytes, oleate lipid droplets, BODIPY imaging | inhibition, % at 6.5 µM | 0.4% of 240,000 active;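 active = lipid droplet intensity inhibited by at least 50%, with more than 500 cells counted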
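Material – mouse AML12 hepatocyte cell line, fixed after treatment · Compound dosing – one dose, 6.5 µM compound · Times – compound with oleate, overnight · Measured by – Image-based BODIPY and DAPI two-channel analysis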
Lmaj promast – reduces viability of Leishmania major promastigotes. AID 1063. inhibition, % at 10 µM. resazurin fluorescence viability. 9% of 200,000 active; in the data active = inhibition above about 50%;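 note: promastigotes grown with compound for 44 hours at 28 °C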
T cruzi inh – blocks replication of Trypanosoma cruzi; T. cruzi beta-gal in NIH3T3, luminescence, 90 h; inhibition, % (test concentration not listed); 1.4% of 300,000 active; AID 1885;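 active = mean inhibition across valid replicates above about 55%, limit read from the data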;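 note: signal also drops with host cell toxicity which is not excluded here; higher percent means less beta-gal luminescence so fewer parasites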
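System: mouse NIH/3T3 fibroblasts infected with β-gal-expressing T. cruzi Tulahuen C4 / Input: NIH/3T3 cells, 5,000 per well / Buffer or medium: Low-serum DMEM with 2% FBS / Probe or stimulus: 5000 reporter trypomastigotes per well / Schedule: ≥90 h infection period, 3 h prior cell attachment / Measured by: GalScreen luminescence, 60 min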
Each line names hits and unclear results; the compound was inactive in the other large screens. The full list was thinned out, with hits kept by preference.

Cc1ccc(S(=O)(=O)NC(=O)C2(C)CCN2C(=O)Cc2ccc(Cl)cc2Cl)nc1 (configuration not stated)	none (no result: Redox H2O2 prof, Hep lipid drop, Lmaj promast, T cruzi inh)
O=C(NCc1ccco1)c1ccc(COc2ccccc2[N+](=O)[O-])o1	none (no result: Redox H2O2 prof, Lmaj promast)
CN(CCOc1ccc(Br)cc1)CC(O)c1ccccc1 (configuration not stated)	T cruzi inh 70.1 (no result: Redox H2O2 prof, Lmaj promast)
Cc1ccc(C(=O)NCC(=O)OCC(=O)c2ccc(Br)s2)cc1	none (no result: Redox H2O2 prof, Hep lipid drop, Lmaj promast)
CCN1C(=O)[C@H]2[C@@H](c3ccc(-c4ccc(F)cc4)cc3)N3CCCC[C@@]3(C(=O)OC)[C@H]2C1=O	none (no result: Redox H2O2 prof, Hep lipid drop, Lmaj promast)
CN(C)CC/C=C1/c2ccccc2COc2ccccc21	none (no result: Redox H2O2 prof, MPTP block, Lmaj promast)
CCc1[nH]nc2c1C(c1ccsc1)C(C#N)=C(N)O2 (configuration not stated)	none
CCN(CC)S(=O)(=O)c1cc(C(=O)OC)ccc1Cl	none (no result: Hep lipid drop)
CCOc1ccc(NC(=S)Nc2ccc(OCc3ccccc3)cc2)cc1	Lmaj promast 52
CC[n+]1c(/C=C(\C)Nc2ccccc2)sc2ccccc21	Lmaj promast 98.8 (no result: T cruzi inh)
CCCCCCCC(=O)Nc1cc(C(=O)NCCC)ccc1N1CCC2(CC1)CC(c1ccccc1)=NO2	T cruzi inh 57 (no result: Redox H2O2 prof, Lmaj promast)
Cc1c(Br)ccc(NC(=O)c2ccccc2[N+](=O)[O-])c1C	none
Cc1cc(OCC(O)CN2CCN(CCO)CC2)ccc1C(C)C (configuration not stated)	Lmaj promast 89.3
CCC(C)N(C(=O)COC(=O)c1ccccc1SCC(=O)N1CCCC1)C1CCS(=O)(=O)C1 (configuration not stated)	none (no result: Redox H2O2 prof, Lmaj promast)
Cc1cc(Cl)c(S(=O)(=O)Nc2ccc3c(c2)OCO3)cc1OCC(N)=O	none
COc1ccc(F)cc1COc1nc(C)nc2ccccc12	none (no result: Redox H2O2 prof, Lmaj promast)
O=C(NCCN1CCOCC1)c1ccc([N+](=O)[O-])cc1[N+](=O)[O-]	Lmaj promast 71 (no result: Hep lipid drop)
CCOC(=O)c1c(-c2ccc(-c3ccccc3)cc2)csc1NC(=O)CCN1CCOCC1	Lmaj promast 98
O=C(Cc1cccs1)N1CCN=C1SCc1ccc(Br)cc1	none
Cn1c(=O)n(CCOc2ccc(Cl)cc2Cl)c2ccccc21	none
Cc1ccc(NS(=O)(=O)c2cc(OCC(N)=O)c(C)cc2Cl)cc1	Lmaj promast 78.5
O=C(N/N=C/c1ccccn1)c1ccc([N+](=O)[O-])cc1	Lmaj promast 55
CCOCCCNCC(=O)N1CCN(S(=O)(=O)c2ccc(C)cc2)CC1	Lmaj promast 88
CCOc1ccc(CCNC(=O)COC(=O)c2ccco2)cc1OCC	Lmaj promast 56
CCOc1ccc(CNCCCSc2ncccn2)cc1	T cruzi inh 55 (no result: Redox H2O2 prof, Lmaj promast)
CC(C)CC1C2C(=O)N(c3ccccc3)C(=O)C2ON1c1ccccc1 (configuration not stated)	none (no result: Redox H2O2 prof, Lmaj promast)
CCOC(=O)C1(Cc2cccc(F)c2)CCN(C2CCOCC2)CC1	none
C=CCN1C(=O)S/C(=C/c2ccsc2)C1=O	none
Cc1c(O)ccc2c(CN3CCN(Cc4ccccc4)CC3)cc(=O)oc12	T cruzi inh 56 (no result: Redox H2O2 prof, Lmaj promast)
CCc1ccc(OCC(=O)NC(C)(C)C)cc1	Lmaj promast 63
COCCN1C[C@@H](CO)O[C@@H](n2cnc3c(NCc4ccncc4)ncnc32)C1	none (no result: Redox H2O2 prof, Hep lipid drop, Lmaj promast, T cruzi inh)
COc1ccc(C(=O)Nc2nnc(S(=O)(=O)N(C)Cc3ccccc3)s2)cc1	none (no result: Redox H2O2 prof, Lmaj promast)
CCN(CC)CCNC(=O)c1ccc(NC(=O)c2cn(-c3ccc(F)cc3)nc2-c2cccc(OC)c2)cc1	T cruzi inh 65 (no result: Redox H2O2 prof, Lmaj promast)
CCOc1ccc2[nH]c3c(N4CCN(c5ccccn5)CC4)ncnc3c2c1	none
N=c1c2c(n(Cc3ccc(Cl)c(Cl)c3)c3c1CCC3)CCCC2	Lmaj promast 100, T cruzi inh 70 (no result: Hep lipid drop)
COc1ccccc1NC(=O)Nc1ccc(Cl)c(S(=O)(=O)Nc2ccccc2OC)c1	Lmaj promast 98.7
NC(=O)C1(N2CCCCC2)CCN(C(=O)c2cc(COc3c(F)cccc3F)on2)CC1	none (no result: Redox H2O2 prof, Hep lipid drop, Lmaj promast, T cruzi inh)
COc1ccccc1C(=O)O/N=C(\N)c1ccccc1Cl	Lmaj promast 92
CCCCN(C)CCNC(=O)CN1C(=O)CSc2ccc(S(=O)(=O)N3CCCC3)cc21	none (no result: Redox H2O2 prof, Lmaj promast)
Cc1nc2ccc(Cl)cc2c(-c2ccccc2Cl)c1CC(=O)O	none
COC(=O)c1ccc(C(=S)NCC2(N(C)C)CCCCC2)cc1	none (no result: Redox H2O2 prof, Lmaj promast)
CCS(=O)(=O)N1Cc2ccccc2CC1C(=O)Nc1nc2c(C)cccc2s1 (configuration not stated)	Lmaj promast 55
CCOc1ccc(NC(=O)CC2C(=O)N(c3ccc(OC)cc3)C(=S)N2Cc2ccccn2)cc1 (configuration not stated)	Lmaj promast 79.9
Cc1ccc([N+](=O)[O-])cc1NC(=O)CN(C(=O)c1ccccc1Cl)C1CCCCC1	none
CCCCn1cnc2cc(C)c(C)cc21	none
O=c1c(CN2CCN(c3ccccn3)CC2)coc2ccccc12	Lmaj promast 63
CCN(CC)S(=O)(=O)c1ccc(Cl)c(C(=O)NCc2ccccc2Cl)c1	Lmaj promast 98.6 (no result: Hep lipid drop)
Cc1nc2cc(-c3ccc(Cl)cc3)nn2c(C)c1CCC(=O)NC(C)c1ccc2c(c1)OCCO2 (configuration not stated)	Lmaj promast 98.1
COc1ccc(S(=O)(=O)N(CC(=O)N2CCN(c3ccccc3OC)CC2)c2ccccc2)cc1	Lmaj promast 90.8 (no result: Hep lipid drop, T cruzi inh)
Cc1cc(C)c2[nH]c(O)c(N=NC(=S)NCC3CCCO3)c2c1 (configuration not stated)	none
CC1CCCN(CCCOc2ccccc2-c2ccccc2)C1 (configuration not stated)	Lmaj promast 94.3
Cc1cc(=O)n(Nc2ccccc2)c(O)c1C#N	none (no result: Redox H2O2 prof, Hep lipid drop, Lmaj promast, T cruzi inh)
O=c1ccc(-c2ccccc2)no1	none (no result: Redox H2O2 prof, Lmaj promast)
C=CCc1c(C)[nH]c2c(OC)cccc2c1=S	Lmaj promast 76
O=C(Nc1cccc(Cl)c1)N1CCN2C(=O)c3ccccc3C12c1ccccc1 (configuration not stated)	Lmaj promast 98 (no result: Hep lipid drop)
COc1ccc2c(C)cc(SCC(=O)c3ccc4c(c3)OCO4)nc2c1	T cruzi inh 59 (no result: Hep lipid drop)
